Common to all, as to assay type: cell-based
The target of experiment [1] is T1, Paired amphipathic helix protein Sin3a (Homo sapiens) (UniProt Q96ST3).
T1 sequence (whole entry): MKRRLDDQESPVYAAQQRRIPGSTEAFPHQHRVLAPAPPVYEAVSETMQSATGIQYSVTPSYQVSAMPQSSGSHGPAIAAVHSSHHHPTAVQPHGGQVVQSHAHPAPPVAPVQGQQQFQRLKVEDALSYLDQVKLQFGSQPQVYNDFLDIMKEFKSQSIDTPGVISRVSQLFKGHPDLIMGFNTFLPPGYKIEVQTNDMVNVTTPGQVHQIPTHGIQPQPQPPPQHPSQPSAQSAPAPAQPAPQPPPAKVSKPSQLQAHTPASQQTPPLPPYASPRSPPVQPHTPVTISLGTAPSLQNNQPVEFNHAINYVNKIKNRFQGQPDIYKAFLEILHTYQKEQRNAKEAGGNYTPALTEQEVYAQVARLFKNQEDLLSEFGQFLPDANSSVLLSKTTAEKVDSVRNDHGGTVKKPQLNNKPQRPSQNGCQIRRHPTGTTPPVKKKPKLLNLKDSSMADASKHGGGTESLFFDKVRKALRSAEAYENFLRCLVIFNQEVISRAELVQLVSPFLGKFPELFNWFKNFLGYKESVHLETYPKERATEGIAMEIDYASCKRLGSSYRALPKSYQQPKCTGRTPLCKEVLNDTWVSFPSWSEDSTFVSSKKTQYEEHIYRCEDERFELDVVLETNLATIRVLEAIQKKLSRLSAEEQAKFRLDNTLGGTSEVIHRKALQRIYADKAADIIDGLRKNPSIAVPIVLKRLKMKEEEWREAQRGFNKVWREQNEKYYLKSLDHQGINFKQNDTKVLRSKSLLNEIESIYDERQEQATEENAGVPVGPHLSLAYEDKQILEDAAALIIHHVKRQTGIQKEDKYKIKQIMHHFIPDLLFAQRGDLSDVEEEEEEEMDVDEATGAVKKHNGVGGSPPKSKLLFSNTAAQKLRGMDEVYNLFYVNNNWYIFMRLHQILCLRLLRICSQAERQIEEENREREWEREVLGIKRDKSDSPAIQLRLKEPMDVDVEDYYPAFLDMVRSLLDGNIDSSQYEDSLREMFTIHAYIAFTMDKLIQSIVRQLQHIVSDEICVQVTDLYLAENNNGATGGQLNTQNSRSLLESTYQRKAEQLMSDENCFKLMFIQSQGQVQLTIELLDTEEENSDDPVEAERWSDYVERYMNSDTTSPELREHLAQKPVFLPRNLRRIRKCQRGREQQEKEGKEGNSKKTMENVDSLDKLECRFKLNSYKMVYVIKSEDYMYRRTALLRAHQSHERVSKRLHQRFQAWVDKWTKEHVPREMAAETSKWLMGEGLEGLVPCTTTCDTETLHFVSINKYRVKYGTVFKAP
The experiment in a line: Induction of SIN3A degradation in human HCT-116 cells assessed as reduction in SIN3A abundance by measuring remaining activity at 0.1 uM measured after 24 hrs by Western blot analysis (reference value: 100%). The method, boiled down: (§1)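 HCT116 cells seeded in six-well plates for 24 h, then exposed 24 h to compound (0.01–10 μM) or DMSO in fresh medium. Lysis in Tris-HCl/NaCl/NP-40/Triton X-100 with protease inhibitor. Bradford-normalised 30 μg protein per lane. Quantitative Western blot used specific HDAC1, HDAC2, HDAC3, LSD1 or Sin3a antibodies with IRDye secondaries. Abundance compared with DMSO, n = 2 replicates.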

The target of experiment [2] is T2, E3 ubiquitin-protein ligase Mdm2/Histone deacetylase 3 (Homo sapiens) (UniProt Q00987+O15379). As to the kind of experiment: PROTAC activity at MDM2/HDAC3 in human HCT-116 cells assessed as reduction in HDAC3 abundance by measuring remaining activity at 0.05 uM measured after 24 hrs by Western blot analysis. The method, boiled down: (§2)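 HCT116 cells in DMEM with 10% FBS and glutamine/penicillin/streptomycin at 37 °C, 5% CO2. Seeded 4 × 10^5 cells/well, after 24 h treated 24 h with DMSO or compound in fresh medium. Lysed in Tris-HCl/NaCl/NP-40/Triton X-100 buffer with protease inhibitor, Bradford-quantified, 30 μg protein per lane. Quantitative Western blot with specific HDAC1/2/3 antibodies, IRDye secondaries, infrared imaging, versus DMSO. n = 2 replicates.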
T2 sequence (O15379 whole entry, looked up): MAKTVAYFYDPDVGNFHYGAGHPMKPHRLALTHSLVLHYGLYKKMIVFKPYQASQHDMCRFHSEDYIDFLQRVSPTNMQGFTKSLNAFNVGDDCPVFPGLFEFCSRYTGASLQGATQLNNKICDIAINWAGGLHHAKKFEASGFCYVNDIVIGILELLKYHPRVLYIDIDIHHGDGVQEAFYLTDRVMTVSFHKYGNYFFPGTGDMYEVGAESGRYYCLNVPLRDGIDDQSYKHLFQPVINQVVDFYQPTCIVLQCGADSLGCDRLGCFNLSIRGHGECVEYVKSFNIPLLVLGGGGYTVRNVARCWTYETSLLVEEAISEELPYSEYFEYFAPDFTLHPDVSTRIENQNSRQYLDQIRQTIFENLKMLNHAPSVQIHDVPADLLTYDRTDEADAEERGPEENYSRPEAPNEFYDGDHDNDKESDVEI
T2 sequence (Q00987 whole entry, looked up): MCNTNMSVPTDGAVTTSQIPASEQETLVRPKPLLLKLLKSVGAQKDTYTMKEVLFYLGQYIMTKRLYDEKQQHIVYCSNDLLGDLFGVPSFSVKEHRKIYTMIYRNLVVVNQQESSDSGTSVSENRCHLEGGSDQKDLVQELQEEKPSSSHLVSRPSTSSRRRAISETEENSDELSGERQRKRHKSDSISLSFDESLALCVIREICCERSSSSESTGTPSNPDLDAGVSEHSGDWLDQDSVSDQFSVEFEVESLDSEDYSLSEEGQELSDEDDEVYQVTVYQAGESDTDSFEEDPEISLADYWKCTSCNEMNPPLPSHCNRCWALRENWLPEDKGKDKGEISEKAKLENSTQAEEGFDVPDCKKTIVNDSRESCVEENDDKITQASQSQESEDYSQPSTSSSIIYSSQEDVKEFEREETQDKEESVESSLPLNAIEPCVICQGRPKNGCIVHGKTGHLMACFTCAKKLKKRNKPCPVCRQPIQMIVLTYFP

The target of experiment [3] is T3, E3 ubiquitin-protein ligase Mdm2/Histone deacetylase 2 (Homo sapiens) (UniProt Q00987+Q92769). As to the kind of experiment: PROTAC activity at MDM2/HDAC2 in human HCT-116 cells assessed as decrease in HDAC2 abundance by measuring remaining activity at 5 uM measured after 24 hrs by Western blot analysis (reference value: 100%). The method, boiled down:
as §1

The target in experiment [4] is T3, E3 ubiquitin-protein ligase Mdm2/Histone deacetylase 2 (Homo sapiens). The experiment in a line: PROTAC activity at MDM2/HDAC2 in human HCT-116 cells assessed as induction of HDAC2 degradation by Western blot analysis. To be noted: dose 0.01-10 µM.
Experiment [5] deals with T4, E3 ubiquitin-protein ligase Mdm2/Histone deacetylase 1 (Homo sapiens) (UniProt Q00987+Q13547). The experiment in a line: PROTAC activity at MDM2/HDAC1 in human HCT-116 cells assessed as decrease in HDAC1 abundance by measuring remaining activity at 1 uM measured after 24 hrs by Western blot analysis (reference value: 100%). The method, boiled down: as §1
T4 sequence (Q00987 whole entry, looked up): as above
T4 sequence (Q13547 whole entry, looked up): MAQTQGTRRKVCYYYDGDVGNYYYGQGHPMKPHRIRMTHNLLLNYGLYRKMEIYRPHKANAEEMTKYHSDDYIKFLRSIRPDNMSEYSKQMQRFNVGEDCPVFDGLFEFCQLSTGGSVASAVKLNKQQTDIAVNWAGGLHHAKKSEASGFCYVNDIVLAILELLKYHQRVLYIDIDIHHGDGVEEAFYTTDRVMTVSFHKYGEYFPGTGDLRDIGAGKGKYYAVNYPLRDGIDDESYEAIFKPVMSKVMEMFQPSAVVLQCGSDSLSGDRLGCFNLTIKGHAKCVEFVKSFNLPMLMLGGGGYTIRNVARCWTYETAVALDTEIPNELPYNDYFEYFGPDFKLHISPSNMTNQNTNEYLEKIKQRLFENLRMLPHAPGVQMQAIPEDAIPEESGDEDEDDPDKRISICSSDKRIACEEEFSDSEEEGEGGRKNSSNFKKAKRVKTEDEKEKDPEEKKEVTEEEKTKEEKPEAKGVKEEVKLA
Experiment [6] deals with T2, E3 ubiquitin-protein ligase Mdm2/Histone deacetylase 3 (Homo sapiens). As to the kind of experiment: PROTAC activity at MDM2/HDAC3 in human HCT-116 cells assessed as reduction in HDAC3 abundance by measuring remaining activity at 0.25 uM measured after 24 hrs by Western blot analysis. The method, boiled down: as §2
The target in experiment [7] is T4, E3 ubiquitin-protein ligase Mdm2/Histone deacetylase 1 (Homo sapiens). As to the kind of experiment: PROTAC activity at MDM2/HDAC1 in human HCT-116 cells assessed as decrease in HDAC1 abundance by measuring remaining activity at 0.5 uM measured after 24 hrs by Western blot analysis (reference value: 100%). The method, boiled down: as §1
The target of experiment [8] is T2, E3 ubiquitin-protein ligase Mdm2/Histone deacetylase 3 (Homo sapiens). As to the kind of experiment: PROTAC activity at MDM2/HDAC3 in human HCT-116 cells assessed as reduction in HDAC3 abundance by measuring remaining activity at 0.025 uM measured after 24 hrs by Western blot analysis. The method, boiled down:
as §1

Experiment [9] deals with Lysine-specific histone demethylase 1A (Homo sapiens) (UniProt O60341). As to the kind of experiment: Induction of LSD1 degradation in human HCT-116 cells assessed as reduction in LSD1 abundance by measuring remaining activity at 2.5 uM measured after 24 hrs by Western blot analysis (reference value: 100%). An outline of the steps: as §1
In experiment [10] the target is T4, E3 ubiquitin-protein ligase Mdm2/Histone deacetylase 1 (Homo sapiens). The experiment in a line: PROTAC activity at MDM2/HDAC1 in human HCT-116 cells assessed as decrease in HDAC1 abundance by measuring remaining activity at 5 uM measured after 24 hrs by Western blot analysis (reference value: 100%). The method, boiled down:
as §1

For experiment [11], the target named is T3, E3 ubiquitin-protein ligase Mdm2/Histone deacetylase 2 (Homo sapiens). As to the kind of experiment: PROTAC activity at MDM2/HDAC2 in human HCT-116 cells assessed as decrease in HDAC2 abundance by measuring remaining activity at 0.05 uM measured after 24 hrs by Western blot analysis (reference value: 100%). An outline of the steps:
as §1

For experiment [12] the target is unchanged. The experiment in a line: PROTAC activity at MDM2/HDAC2 in human HCT-116 cells assessed as decrease in HDAC2 abundance by measuring remaining activity at 10 uM measured after 24 hrs by Western blot analysis (reference value: 100%). An outline of the steps: as §1

T3 sequence (Q00987 whole entry, looked up): as the sequence (Q00987 whole entry, looked up) above
T3 sequence (Q92769 whole entry, looked up): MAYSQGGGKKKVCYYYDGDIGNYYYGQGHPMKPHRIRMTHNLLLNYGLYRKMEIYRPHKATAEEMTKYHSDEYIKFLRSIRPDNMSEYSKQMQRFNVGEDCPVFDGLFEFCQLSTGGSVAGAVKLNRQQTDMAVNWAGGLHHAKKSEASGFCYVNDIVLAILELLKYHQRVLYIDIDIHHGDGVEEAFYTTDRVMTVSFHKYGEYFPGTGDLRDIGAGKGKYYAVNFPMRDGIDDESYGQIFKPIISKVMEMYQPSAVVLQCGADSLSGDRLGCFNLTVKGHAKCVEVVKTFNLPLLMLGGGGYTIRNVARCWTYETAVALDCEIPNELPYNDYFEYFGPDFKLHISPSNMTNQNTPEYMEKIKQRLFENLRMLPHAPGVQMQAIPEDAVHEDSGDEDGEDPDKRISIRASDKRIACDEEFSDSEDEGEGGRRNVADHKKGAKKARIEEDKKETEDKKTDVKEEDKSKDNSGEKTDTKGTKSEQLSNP

As to `COc1cc(C(=O)NCCOCCOCCOCCOCCC(=O)Nc2ccc(C(=O)Nc3ccccc3N)cc2)ccc1NC(=O)[C@@H]1N[C@@H](CC(C)(C)C)[C@](C#N)(c2ccc(Cl)cc2F)[C@H]1c1cccc(Cl)c1F`, the Activity in experiment [1] is 99%; in experiment [2], 105%; in [3], 69%; in experiment [4], “Dose-Dependent Effect”; in experiment [5], 43%; in experiment [6], 102%. Further, the Activity was 67% in [7]; 100% in experiment [8]; 73% in experiment [9]; 41% in [10]; 90% in experiment [11]; 54% in experiment [12].

The record behind these values is ChEMBL document CHEMBL5357024, “MDM2 Antagonist Idasanutlin Reduces HDAC1/2 Abundance and Corepressor Partners but Not HDAC3” (ACS Med Chem Lett, 2024).
